In ChEMBL document CHEMBL3853270, “Influence of Birch Bark Triterpenes on Keratinocytes and Fibroblasts from Diabetic and Nondiabetic Donors” (2016):
Calls of active or inactive are those of the source.

Key:
[1] = test system: Keratinocyte; assay: Effect on actin cytoskeleton in human diabetic primary keratinocytes assessed as formation of cellular protrusions at 10 nM after 2 hrs by rhodamine phalloidin-staining based fluorescence microscopic analysis; format: functional
Outline: (§1)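 Subconfluent cells on glass coverslips, collagen type I coated for fibroblasts; keratinocytes starved 2 days before stimulation. Exposure 2 h, then rhodamine-phalloidin staining (1:25 in PBS) and fluorescence microscopy. Controls were DMSO as solvent and PDGF (fibroblasts) or CNF1 (keratinocytes). Where used, p38-MAPK inhibitor LN 950 (100 nM) was added 30 min beforehand.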

[2] = test system: Fibroblast; assay: Effect on actin cytoskeleton in human diabetic primary fibroblasts assessed as formation of thin elongated cellular body at 10 nM after 2 hrs by rhodamine phalloidin-staining based fluorescence microscopic analysis; format: functional; outline: as §1
[3] = test system: Fibroblast; assay: Effect on actin cytoskeleton in human non-diabetic primary fibroblasts assessed as formation of thin elongated cellular body at 10 nM after 2 hrs by rhodamine phalloidin-staining based fluorescence microscopic analysis; format: functional; outline: as §1
[4] = test system: Fibroblast; assay: Effect on actin cytoskeleton in human non-diabetic primary fibroblasts assessed as formation of thin elongated cellular body at 10 nM after 2 hrs in presence of p-38 MAPK inhibitor LN 950 by rhodamine phalloidin-staining based fluorescence microscopic analysis; format: functional; outline: as §1
[5] = biological target: Transforming protein RhoA (Homo sapiens) (UniProt P61586); assay: Activation of RhoA in human diabetic primary keratinocytes at 10 nM after 3 hrs by immunoblot method
Outline: (§2)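 Keratinocytes from a diabetic adult donor; incubation 3 h for RhoA, 20 min for Cdc42 and Rac1. Lysates made in glycerol/Tris pH 7.4/NaCl/NP-40/MgCl2/PMSF buffer, spun at 4 °C. Active GTP-bound form pulled down on glutathione-sepharose with GST-Rhotekin (RhoA) or GST-PAK (Cdc42, Rac1) for 1 h at 4 °C. Total and pulled-down protein read by immunoblot with ECL; n = 3.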

[6] = biological target: Cell division control protein 42 homolog (Homo sapiens) (UniProt P60953); assay: Activation of Cdc42 in human diabetic primary keratinocytes at 10 nM after 20 mins by immunoblot method; outline: as §2
[7] = biological target: Ras-related C3 botulinum toxin substrate 1 (Homo sapiens) (UniProt P63000); assay: Activation of Rac1 in human diabetic primary keratinocytes at 10 nM after 20 mins by immunoblot method
Outline: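 Primary keratinocytes from a diabetic adult donor (NHK-d), exposed 20 min. Lysed in glycerol/Tris pH 7.4/NaCl/NP-40/MgCl2/PMSF buffer and cleared at 4 °C. Supernatant incubated 1 h at 4 °C with glutathione-sepharose beads carrying GST-PAK to pull down active GTP-bound Rac1. Blotted on a 13% gel, probed with anti-Rac1 (1:2.000) and detected by ECL; total Rac1 also measured. CNF1 (2 nM) positive control, n = 3.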

[8] = test system: Fibroblast; assay: Induction of shape change of actin cytoskeleton in human diabetic primary fibroblasts at 10 nM after 2 hrs by rhodamine phalloidin-staining based fluorescence microscopic analysis; format: functional
[9] = test system: Fibroblast; assay: Induction of shape change of actin cytoskeleton in human non-diabetic primary fibroblasts at 10 nM after 2 hrs by rhodamine phalloidin-staining based fluorescence microscopic analysis; format: functional

Measured: Activity

Cell division control protein 42 homolog (Homo sapiens), sequence (P60953 whole entry, looked up): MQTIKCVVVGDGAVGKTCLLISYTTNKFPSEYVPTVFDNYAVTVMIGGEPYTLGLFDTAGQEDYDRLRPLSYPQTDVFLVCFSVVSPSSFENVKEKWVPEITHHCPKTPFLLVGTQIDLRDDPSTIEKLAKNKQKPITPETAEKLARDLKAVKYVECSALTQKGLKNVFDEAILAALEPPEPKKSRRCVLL
Transforming protein RhoA (Homo sapiens), sequence (P61586 whole entry): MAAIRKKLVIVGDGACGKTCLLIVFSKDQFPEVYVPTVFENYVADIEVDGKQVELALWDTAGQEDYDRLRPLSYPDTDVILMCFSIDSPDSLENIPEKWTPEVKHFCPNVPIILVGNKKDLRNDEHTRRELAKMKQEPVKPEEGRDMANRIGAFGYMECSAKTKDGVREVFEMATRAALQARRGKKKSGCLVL

C=C(C)[C@@H]1CC[C@]2(C)CC[C@]3(C)[C@H](CC[C@@H]4[C@@]5(C)CC[C@H](O)C(C)(C)[C@@H]5CC[C@]43C)[C@@H]12
not listed: [8] | [9]
active: all other assays above

C=C(C)[C@@H]1CC[C@]2(C(=O)O)CC[C@]3(C)[C@H](CC[C@@H]4[C@@]5(C)CC[C@H](O)C(C)(C)[C@@H]5CC[C@]43C)[C@@H]12
active: [8] | [9]
